From ChEMBL document CHEMBL1134306, “New antimitotic agents with activity in multi-drug-resistant cell lines and in vivo efficacy in murine tumor models” (J Med Chem, 2001)

Columns and labels:
[1] = tested on: HCT-15; experiment: Effective dose against HCT-15 cell line.; format: functional; conditions: Homo sapiens, read-out: ED50 (the source's name)
Summary of the method: (§1)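 HCT-15 (MDR+) or NCI-H460 (MDR−) cells in growth medium treated with compounds over a range of concentrations for 48 h. Cells then trypsinized and counted per well with a Coulter counter. ED50 derived from cell number. Compounds at 1 μM or below were retested in both lines. Values reported as mean ± SD.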

[2] = tested on: NCI-H460; experiment: Effective dose against NCI-H460 cell line.; format: functional; conditions: Homo sapiens, read-out: ED50 (the source's name); summary of the method: as §1
[3] = Volume of distribution following intravenous dosing, tested in vivo in mice; format: ADME, organism-based; conditions: mouse, read-out: Vc
[4] = Integrated compound concentration with respect to time following oral dosing, tested in vivo in mice; format: ADME, organism-based; conditions: mouse
[5] = Oral bioavailability in mouse; format: ADME, organism-based; conditions: in vivo
[6] = (§2) Half-life following intravenous dosing, tested in vivo in mice; format: ADME, organism-based; conditions: mouse
[7] = (§3) Area under the curve following intravenous dosing, integrated compound concentration with respect to time, tested in vivo in mice; format: ADME, organism-based; conditions: mouse
[8] = Time to maximum plasma concentration following oral dosing, tested in vivo in mice; conditions: mouse, plasma
[9] = (§4) Maximum plasma concentration following intravenous dosing, tested in vivo in mice; format: ADME, organism-based; parameters: route intravenous; conditions: mouse, plasma
[10] = tested on: Mus musculus; experiment: as §2; format: ADME, organism-based
[11] = tested on: Mus musculus; experiment: as §3; format: ADME, organism-based
[12] = tested on: Mus musculus; experiment: Time to maximum plasma concentration following oral dosing, tested in vivo in mice; conditions: in vivo
[13] = tested on: Mus musculus; experiment: as §4; format: ADME, organism-based; parameters: route intravenous; conditions: in vivo

SMILES | EC50 [1] | EC50 [2] | also measured
COc1cc(-c2cc(-c3ccc(N)c(C)c3)nn2C(C)=O)cc(OC)c1OC | 365 µM | 1000 µM | –
COc1cc(C2CN=C(c3ccc(C)c(N)c3)O2)cc(OC)c1OC (configuration not stated) | 0.082 µM | 0.063 µM | –
COc1cc(C2CN=C(c3ccc(N(C)C)cc3)O2)cc(OC)c1OC (configuration not stated) | 0.12 µM | 0.35 µM | Vd [3]: 3.3 L/kg; AUC [4]: 1660 ng·h/mL; bioavailability [5]: 49%; half-life [6]: 48 min; AUC [7]: 3410 ng·h/mL; Tmax [8]: 54 min; Cmax [9]: 891 ng/mL
COc1cc(C2OC(c3ccc(N(C)C)cc3)=NN2C(=O)CNC=O)cc(OC)c1OC (configuration not stated) | 0.035 µM | 0.04 µM | –
COc1cc(C2OC(c3ccc(N)c(C)c3)=NN2C(C)=O)cc(OC)c1OC (configuration not stated) | 0.042 µM | 0.059 µM | Vd [3]: 2.2 L/kg; AUC [4]: 147 ng·h/mL; bioavailability [5]: 7%; T1/2 [10]: 66 min; AUC [11]: 2109 ng·h/mL; T max [12]: 102 min; Cmax [13]: 59 ng/mL
CCCCNC(=O)c1c(OC)cc(C2OC(c3ccc(N)c(C)c3)=NN2C(C)=O)cc1OC (configuration not stated) | 178 µM | 60 µM | –
COc1cc(C2OC(c3ccc(N(C)C)cc3)=NN2C=O)cc(OC)c1OC (configuration not stated) | 0.096 µM | 0.12 µM | –
COc1cc(C2CN=C(c3ccc4nc(O)oc4c3)O2)cc(OC)c1OC (configuration not stated) | 4.3 µM | 72 µM | –
COc1ccc(C2OC(c3ccc(N(C)C)cc3)=NN2C(C)=O)cc1OC (configuration not stated) | 8.2 µM | 5.1 µM | –
COc1cc(C2CN=C(c3ccc4c(c3)CCCN4C)O2)cc(OC)c1OC (configuration not stated) | 0.66 µM | 0.32 µM | –
COc1cc(C2COC(c3ccc(N(C)C)cc3)O2)cc(OC)c1OC (configuration not stated) | 2.4 µM | 8.3 µM | –
COc1cc(C2OC(c3ccc(N(C)C)cc3)=NN2C(=O)CN=[N+]=[N-])cc(OC)c1OC (configuration not stated) | 0.15 µM | 0.53 µM | –
COC(=O)N1N=C(c2ccc(N(C)C)cc2)OC1c1cc(OC)c(OC)c(OC)c1 (configuration not stated) | 40 µM | 106 µM | –
COc1cc(C2CN=C(c3ccc4c(c3)CCN4C)O2)cc(OC)c1OC (configuration not stated) | 0.61 µM | 0.82 µM | –
COc1cc(C2OC(c3ccccc3N(C)C)=NN2C(C)=O)cc(OC)c1OC (configuration not stated) | 65 µM | 109 µM | –
COc1cc(C2OC(c3cccc(N(C)C)c3)=NN2C(C)=O)cc(OC)c1OC (configuration not stated) | 0.16 µM | 0.26 µM | –
COc1cc(C2OC(c3ccc(N(C)C)cc3)=NN2C(=O)CNC(C)=O)cc(OC)c1OC (configuration not stated) | 0.18 µM | 0.48 µM | –
COc1cc(C2SC(c3ccc(N(C)C)cc3)=NN2C(C)=O)cc(OC)c1OC (configuration not stated) | 0.61 µM | 0.35 µM | –
COc1cc(C2OC(c3ccc(N)c(C)c3)=NN2C(C)=O)cc2c1OCO2 (configuration not stated) | 0.62 µM | 0.63 µM | –

SMILES | EC50 [1] | EC50 [2] | also measured
COc1cc(-c2nnc(-c3ccc(N(C)C)cc3)s2)cc(OC)c1OC | 231 µM | 1000 µM | –
COc1cc(C2CN=C(c3ccc4c(ccn4C)c3)O2)cc(OC)c1OC (configuration not stated) | 0.018 µM | 0.028 µM | Vd [3]: 1.4 L/kg; AUC [4]: 1780 ng·h/mL; bioavailability [5]: 35%; half-life [6]: 114 min; AUC [7]: 5120 ng·h/mL; Tmax [8]: 24 min; Cmax [9]: 799 ng/mL
COc1cc(-c2nnc(-c3ccc(N(C)C)cc3)o2)cc(OC)c1OC | 92 µM | 106 µM | –
COc1cc(C2OC(c3ccc(N(C)C)cc3)=NN2C(=O)CN(C)C)cc(OC)c1OC (configuration not stated) | 80 µM | 74 µM | –
COc1cc(C2OC(c3ccc(N(C)C)cc3)=NN2C(=O)CO)cc(OC)c1OC (configuration not stated) | 0.026 µM | 0.043 µM | –
CC(=O)N1N=C(c2ccc(N(C)C)cc2)OC1c1cc(C)c(C)c(C)c1 (configuration not stated) | 1.5 µM | 5.7 µM | –
COc1cc(OC)c(C2OC(c3ccc(N)c(C)c3)=NN2C(C)=O)cc1OC (configuration not stated) | 198 µM | 1000 µM | –
COc1cc(C2OC(c3ccc(N(C)C)cc3)=NN2C(C)=O)cc(OC)c1OC(C)=O (configuration not stated) | 78 µM | 13 µM | –
COc1cc(C2OC(c3ccc(N(C)C)cc3)=NN2C(C)=O)cc(OC)c1OC (configuration not stated) | 0.033 µM | 0.044 µM | Vd [3]: 3.3 L/kg; AUC [4]: 155 ng·h/mL; bioavailability [5]: 4.9%; T1/2 [10]: 66 min; AUC [11]: 3170 ng·h/mL; T max [12]: 24 min; Cmax [13]: 113 ng/mL
COc1ccc(C2=NCC(c3cc(OC)c(OC)c(OC)c3)O2)cc1N (configuration not stated) | 0.082 µM | 0.073 µM | –
COc1cc(C2OC(c3ccc(N(C)C)cc3)=NN2C(=O)CN)cc(OC)c1OC (configuration not stated) | 0.65 µM | 0.66 µM | –
COC(=O)c1c(OC)cc(C2OC(c3ccc(N)c(C)c3)=NN2C(C)=O)cc1OC (configuration not stated) | 0.28 µM | 0.51 µM | –
COc1cc(OC)c(C2OC(c3ccc(N(C)C)cc3)=NN2C(C)=O)c(OC)c1 (configuration not stated) | 71 µM | 40 µM | –
COc1cc(C2OC(c3ccc(N(C)C)cc3)=NN2C(=O)COC(C)=O)cc(OC)c1OC (configuration not stated) | 0.019 µM | 0.072 µM | –
CC(=O)O[C@H]1C(=O)[C@@]2(C)[C@H]([C@H](OC(=O)c3ccccc3)[C@]3(O)C[C@H](OC(=O)[C@H](O)[C@@H](NC(=O)c4ccccc4)c4ccccc4)C(C)=C1C3(C)C)[C@]1(OC(C)=O)CO[C@@H]1C[C@@H]2O [PACLITAXEL] | 0.54 µM | 0.015 µM | –
CCOC(=O)C(=O)N1N=C(c2ccc(N(C)C)cc2)OC1c1cc(OC)c(OC)c(OC)c1 (configuration not stated) | 45 µM | 33 µM | –
COc1ccc(C2OC(c3ccc(N(C)C)cc3)=NN2C(C)=O)c(OC)c1OC (configuration not stated) | 7.5 µM | 6.8 µM | –
COc1cc(C2CN=C(c3ccc4[nH]ccc4c3)O2)cc(OC)c1OC (configuration not stated) | 0.097 µM | 0.116 µM | –
